Screening results from PubChem.
Most compounds without a hit are left out; they make up all but 2.9% or so of the library.
SENP1 inh: inhibitors of human SENP1 SUMO protease catalytic domain. recombinant SENP1 catalytic domain, CyPet-SUMO1-YPet FRET cleavage. inhibition, % at 10 µM. actives 0.21% (n = 360,000). AID 624204;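 active = inhibition at least 30% at 10 µM, raw YFP signal under a set limit, fluorescence ratio 0.5 to 1.5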;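 note: 0% = enzyme with DMSO and 100% = no enzyme wells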
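Assay system: hSENP1 catalytic domain, recombinant. Amount: SENP1 enzyme, 20 pM final. Schedule: 50 min reaction, RT, dark. Technique: FRET, CFP and YFP emission. Control set: no-enzyme wells low, DMSO-plus-enzyme wells high control.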
SENP7 inh: SENP7 protease inhibition. inhibition, % at 5 µM. actives 1.5% (n = 330,000). AID 434973. recombinant SENP7, Z-RLRGG-aminoluciferin luminescence, 40 min;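 active = inhibition above about 50% at the single test dose, limit read from the data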;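 note: plate controls were DMSO with enzyme for no effect and no enzyme buffer wells for full effect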
SENP8 block-1: inhibitors of human SENP8 protease; purified SENP8, Z-RLRGG-aminoluciferin cleavage, luminescence; AID 2540; actives 1.2% (n = 330,000); inhibition, % at 10 µM; in the data active = inhibition above about 50%
SENP6 block: blocks the human protease SENP6; Recombinant SENP6 catalytic domain, aminoluciferin luminescence; Q9GZR1; inhibition, % at 10 µM; actives 1.8% (n = 330,000);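 active = inhibition above about 50% at the single tested dose, limit read from the data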;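 note: plate controls were DMSO wells with enzyme for no effect and DMSO wells lacking enzyme for full effect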
Target sequence (Q9GZR1 628-1112 limits assumed): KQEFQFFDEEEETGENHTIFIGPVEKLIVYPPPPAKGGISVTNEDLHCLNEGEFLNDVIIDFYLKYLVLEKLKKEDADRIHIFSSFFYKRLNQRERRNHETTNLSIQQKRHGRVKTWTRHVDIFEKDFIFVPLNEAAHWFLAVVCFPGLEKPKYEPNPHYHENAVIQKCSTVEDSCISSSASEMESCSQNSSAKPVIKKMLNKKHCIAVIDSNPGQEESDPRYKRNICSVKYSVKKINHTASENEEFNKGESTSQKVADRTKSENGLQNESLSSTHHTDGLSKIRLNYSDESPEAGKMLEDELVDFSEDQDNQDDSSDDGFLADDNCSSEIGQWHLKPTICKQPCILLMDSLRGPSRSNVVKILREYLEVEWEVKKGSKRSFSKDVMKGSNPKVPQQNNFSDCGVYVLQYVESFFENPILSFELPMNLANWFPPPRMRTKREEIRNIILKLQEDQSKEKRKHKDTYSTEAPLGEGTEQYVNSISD
Apaf1 inhib: inhibitors of human Apaf-1 apoptosome; O14727; actives 0.71% (n = 330,000); inhibition, % at 20 µM; AID 489030; reconstituted apoptosome caspase-3 activity, DEVD-Rh110 fluorescence; active = inhibition of at least 40% at 20 µM;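 note: plate controls were DMSO wells for no effect and DEVD-CHO caspase inhibitor wells for full effect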
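System: Apoptosome proteins | Medium: Hepes pH 7.5 with detergent and BSA | Also added: Cytochrome c trigger plus (Z-DEVD)2-Rh110 caspase-3 substrate | Incubation: 30 min compound preincubation, 50 min activation, room temperature | Detection: Rhodamine 110 fluorescence at Ex 480/Em 540 nm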
SENP8 block-2: inhibitors of human SENP8 protease. Q96LD8. recombinant SENP8, Nedd8 substrate fluorescence. inhibition, % at 20 µM. actives 0.64% (n = 360,000); in the data active = inhibition mostly above about 40%, no sharp cut-off; inactive = mostly below about 27%
SENP8 conf: human SENP8 inhibition, confirmed. Recombinant SENP8, Z-RLRGG-aminoluciferin luminescence, 60 min. inhibition, % at 12.5 µM. shares compounds with SENP7 inh. AID 488912. actives 40% (n = 6,200);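 active = mean inhibition across replicates above about 50%, limit read from the data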
SENP6 confirm: confirmation of human SENP6 protease inhibitors; recombinant SENP6, Z-RLRGG-aminoluciferin luminescence; inhibition, % at 12.5 µM; actives 58% (n = 6,200); shares compounds with SENP7 inh
SENP7 conf: human SENP7 inhibition, confirmed. shares compounds with SENP7 inh. recombinant SENP7, Z-RLRGG-aminoluciferin luminescence, 40 min. actives 69% (n = 6,200). inhibition, % at 12.5 µM. AID 488917
Casp3 select: inhibits human caspase-3 in SENP selectivity test; inhibition, % at 12.5 µM; actives 60% (n = 6,200); shares compounds with SENP7 inh; purified caspase-3, Z-DEVD-aminoluciferin luminescence, 60 min;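 active = mean inhibition above about 50%, limit read from the data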;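 note: plate controls were enzyme with DMSO for no effect and wells without caspase-3 for full effect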
Target sequence (P42574 28-227 limits assumed): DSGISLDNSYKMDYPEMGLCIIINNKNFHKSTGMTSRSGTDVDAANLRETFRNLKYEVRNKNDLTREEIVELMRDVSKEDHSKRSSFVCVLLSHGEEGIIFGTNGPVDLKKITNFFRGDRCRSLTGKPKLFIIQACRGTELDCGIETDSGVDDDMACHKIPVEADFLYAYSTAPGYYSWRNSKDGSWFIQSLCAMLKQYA
SENP luc ctr: interferes with luciferase luminescence in SENP counter-screen; shares compounds with SENP7 inh; Pre-incubated SENP8/Z-RLRGG-aminoluciferin, luciferase luminescence interference; inhibition, % at 12.5 µM; actives 39% (n = 6,200); AID 488919;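 active = mean inhibition above about 50% when retested at one dose, limit read from the data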;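 note: plate controls were DMSO wells with completed reaction for no effect and substrate without enzyme for full effect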
Active calls of the source: *; i = inactive; / = no result given.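 Rule for the calls, unless noted: active = mean inhibition above about 50% in the one-dose retest (limit read from the data); inactive = the rest.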

SMILES | SENP1 inh | SENP7 inh | SENP8 block-1 | SENP6 block | Apaf1 inhib | SENP8 block-2 | SENP8 conf | SENP6 confirm | SENP7 conf | Casp3 select | SENP luc ctr
COc1ccc(NC(=O)C2(C)Cc3c(-c4ccc(N(C)C)cc4)ccnc3O2)cc1 (stereo unspecified) | -1 | / | / | / | / | i | / | / | / | / | /
Cc1cc(C(=O)COC(=O)C2=COCCO2)c(C)n1-c1ccccc1 | -3 | 85* | 83* | 85* | 10 | 26 | 83* | 83* | 96* | 88* | 78*
CCCCc1cc(=O)oc2cc(C)cc(OCC(=O)Nc3ccccn3)c12 | 3 | 13 | 31 | 53* | 2 | -256 | 40 | 34 | 68* | 76* | 53*
Cc1ccc(CSc2nnc(SCC(=O)N/N=C/c3c(C)nn(-c4ccccc4)c3C)s2)cc1 | 3 | 55* | 41 | 75* | 34 | 16 | 12 | 26 | 39 | 12 | 6
COC(=O)[C@@]1(Cc2ccc(F)cc2)[C@H]2c3cc(C(=O)N4CCCC4)n(Cc4ccc(C)o4)c3C[C@H]2CN1C(=O)c1ccccc1 | -5 | / | / | / | / | 8 | / | / | / | / | /
CC(=O)Nc1ccc(NC(=O)COc2ccc3c(c2)CCC3)cc1 | 1 | -1 | -4 | -9 | -3 | 20 | / | / | / | / | /
CC(C)NC(=O)C1(C)CCN1Cc1ccc(C(F)(F)F)cc1 (stereo unspecified) | 0 | / | / | / | / | 13 | / | / | / | / | /
CN=c1scc(-c2ccco2)n1/N=C/c1ccc(O)c(O)c1 | -8 | 8 | 56* | 68* | 12 | -16 | 59* | 63* | 86* | 45 | 62*
Cc1cc(C)n(C(=O)/C=C/c2cccs2)n1 | 1 | 56* | -27 | -11 | -4 | 11 | 1 | -10 | 5 | -6 | 8
COc1ccccc1/C=N/Nc1nccnc1Cl | 3 | 91* | 85* | 90* | 7 | -151 | 86* | 85* | 98* | 95* | 89*
O=C(Nc1ccccc1)c1ccc(NC(=O)C2CC2)cc1 | 2 | 62* | 33 | 58* | 4 | 2 | -28 | 2 | 67* | 64* | -9
Cc1ccc(NCC(=O)N=Nc2c(O)[nH]c3ccc([N+](=O)[O-])cc23)cc1 | / | 21 | -4 | 12 | 0 | / | / | / | / | / | /
Clc1ccc(-n2nnc(-c3cccnc3)n2)cc1Cl | 3 | 51* | 19 | 62* | -3 | 17 | 6 | 12 | 31 | 51* | 8
COc1cccc(C(=O)Nc2ccc3c(C)cc(=O)oc3c2)c1 | 1 | 71* | 16 | 63* | 8 | -343 | 13 | 15 | 11 | 29 | 7
COc1cc(C)ccc1OCc1cc(C(=O)N2CCN(C)C[C@@H]2c2ccccc2)no1 | -3 | 1 | 2 | 5 | 4 | -6 | / | / | / | / | /
CCCn1c(=O)c(C(=O)NCc2ccccc2OC)c(O)c2ccccc21 | 1 | 9 | 6 | 88* | 3 | -22 | 9 | 5 | 3 | 0 | 4
O=C(NCc1cccc(Cl)c1)c1ccc(CS(=O)Cc2ccc(Cl)cc2)o1 (stereo unspecified) | 1 | -2 | -24 | -1 | 10 | 14 | / | / | / | / | /
CN1CCN(c2ccc(-c3ccc4ccccc4n3)cc2)CC1 | -92 | / | / | / | / | -420 | / | / | / | / | /
COc1ccc2nc3n(c(=O)c2c1)-c1ncccc1C(=O)NC3Cc1ccccc1 (stereo unspecified) | 0 | / | / | / | / | -12 | / | / | / | / | /
CCOc1ccc(C(=O)Nc2nc3ccccc3[nH]2)cc1OCC | 1 | 3 | 2 | -14 | 0 | -18 | / | / | / | / | /
C=CCN1C(=O)c2ccc(C(=O)OCC(=O)N(CC)c3c(N)n(Cc4ccccc4)c(=O)[nH]c3=O)cc2C1=O | -2 | / | / | / | / | 6 | / | / | / | / | /
COc1ccc(C(=O)Nc2sc3c(c2C(=O)O)CC(C)(C)OC3)cc1 | 3 | 43 | 44 | 63* | -4 | -278 | 8 | 56* | 0 | 50* | 2
CC1(C(=O)NS(=O)(=O)c2ccc(C#N)cc2)CCN1C(=O)c1ccccc1CCc1ccccc1 (stereo unspecified) | 1 | / | / | / | / | -2 | / | / | / | / | /
Cc1[nH]n(-c2ccccc2)c(=O)c1C=Nc1ccc(S(=O)(=O)N(C)C)cc1 | 2 | 1 | -3 | 5 | 8 | 10 | / | / | / | / | /
Clc1ccc(-c2nnc(NC3=NCCCCC3)o2)cc1 | 2 | 88* | 80* | 73* | 8 | 29 | -24 | 11 | 57* | 47 | 12
SMILES | SENP1 inh | SENP7 inh | SENP8 block-1 | SENP6 block | Apaf1 inhib | SENP8 block-2 | SENP8 conf | SENP6 confirm | SENP7 conf | Casp3 select | SENP luc ctr
CC(=O)N1CCCc2cc(S(=O)(=O)N3CCCC(C(=O)Nc4ccccc4C)C3)ccc21 (stereo unspecified) | 0 | -3 | -3 | 3 | -8 | 7 | / | / | / | / | /
Cc1ccc(-c2nnc(-c3cccs3)o2)cc1 | 1 | 81* | 68* | 24 | -6 | -339 | 72* | 87* | 99* | 86* | 43
CCOc1ccc(Br)cc1C(=O)N/N=C/c1c[nH]c2ccccc12 | -2 | -5 | 1 | 58* | 14 | -96 | -6 | -5 | -10 | -7 | -5
O=C1CC(c2ccco2)CC(O)=C1C=Nc1cc(Cl)ccc1Cl (stereo unspecified) | 3 | 9 | 7 | -15 | 3 | -26 | / | / | / | / | /
Cc1ccccc1-c1nc2sc(C)c(C)c2c(=O)o1 | 2 | 83* | 61* | 77* | 11 | 21 | 38 | 39 | 35 | 48 | 13
COc1cc(C(=O)N2CCC2(C)C(=O)NC(C)C)cc(OC)c1OC (stereo unspecified) | 2 | / | / | / | / | 17 | / | / | / | / | /
C/C(=N\Nc1ccccc1[N+](=O)[O-])c1ccccc1O | 1 | 74* | 23 | 42 | -10 | 40* | 11 | 14 | 19 | 24 | 6
CCOC(=O)c1sc(-c2ccc(OC)cc2)cc1N | -1 | 52* | 47 | 71* | 9 | -369 | 36 | 54* | 83* | 34 | 14
Cc1ccc(S(=O)(=O)NC(=O)C2(C)CCN2C(=O)c2cccc(F)c2)cc1 (stereo unspecified) | -1 | / | / | / | / | 15 | / | / | / | / | /
COc1ccc(N=C2C(=Nc3ccc(OC)cc3)N(c3ccc(OC)cc3)C(=S)N2C)cc1 | -20 | 3 | 15 | -3 | 4 | -281 | / | / | / | / | /
Cc1nc2oc3ccc(Cl)cc3c(=O)c2cc1C(=O)O | -7 | 79* | 70* | 79* | -6 | -114 | 82* | 81* | 96* | 94* | 76*
CC(C)C1Oc2ccccc2C(=O)N(CC(=O)c2ccc3c(c2)OCCO3)C1=O (stereo unspecified) | 1 | 56* | -20 | 16 | 12 | 4 | 2 | 6 | 13 | 26 | -4
